Reference: ChEMBL document CHEMBL3421617, “Synthesis of selenazolopyridine derivatives with capability to induce apoptosis in human breast carcinoma MCF-7 cells through scavenge of intracellular ROS” (Eur J Med Chem, 2015)
Activity calls are given as the source filed them. The calls are words filed in the database; no cut-off is given here.

Assays:
MCF7 [1] = assay: Cytotoxicity against human MCF7 cells assessed as cell viability after 72 hrs by MTT assay; assay type: functional, cell-based; details: for IC50: MCF7, 72 h
Outline: (§1)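 Cells obtained from ATCC; human normal liver L02 included as the non-cancer line. Cells treated with various concentrations for 72 h. Viability read by MTT assay and IC50 values calculated from the concentration series.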

HepG2 = assay: Cytotoxicity against human HepG2 cells assessed as cell viability after 72 hrs by MTT assay; assay type: functional, cell-based; details: HepG2, 72 h; outline: as §1
[2] = Cytotoxicity against human L02 cells assessed as cell viability after 72 hrs by MTT assay; assay type: cell-based; details: L02, 72 h; outline: as §1
MCF7 [3] = assay: Cell cycle arrest in human MCF7 cells assessed as cells at Sub-G1 phase at 20 uM by flow cytometry (reference value: 3.3%); assay type: functional
MCF7 [4] = assay: Cell cycle arrest in human MCF7 cells assessed as cells at G0/G1 phase at 20 uM by flow cytometry (reference value: 41.9%); assay type: functional
MCF7 [5] = assay: Cell cycle arrest in human MCF7 cells assessed as cells at S phase at 20 uM by flow cytometry (reference value: 16.6%); assay type: functional
MCF7 [6] = assay: Cell cycle arrest in human MCF7 cells assessed as cells at G2/M phase at 20 uM by flow cytometry (reference value: 41.5%); assay type: functional
MCF7 [7] = assay: Cell cycle arrest in human MCF7 cells assessed as cells at Sub-G1 phase at 30 uM by flow cytometry (reference value: 3.3%); assay type: functional
MCF7 [8] = assay: Cell cycle arrest in human MCF7 cells assessed as cells at G0/G1 phase at 30 uM by flow cytometry (reference value: 41.9%); assay type: functional
MCF7 [9] = assay: Cell cycle arrest in human MCF7 cells assessed as cells at S phase at 30 uM by flow cytometry (reference value: 16.6%); assay type: functional
MCF7 [10] = assay: Cell cycle arrest in human MCF7 cells assessed as cells at G2/M phase at 30 uM by flow cytometry (reference value: 41.5%); assay type: functional
MCF7 [11] = assay: Cell cycle arrest in human MCF7 cells assessed as cells at Sub-G1 phase at 40 uM by flow cytometry (reference value: 3.3%); assay type: functional
MCF7 [12] = assay: Cell cycle arrest in human MCF7 cells assessed as cells at G0/G1 phase at 40 uM by flow cytometry (reference value: 41.9%); assay type: functional
MCF7 [13] = assay: Cell cycle arrest in human MCF7 cells assessed as cells at S phase at 40 uM by flow cytometry (reference value: 16.6%); assay type: functional
MCF7 [14] = assay: Cell cycle arrest in human MCF7 cells assessed as cells at G2/M phase at 40 uM by flow cytometry (reference value: 41.5%); assay type: functional
MCF7 [15] = assay: Cell cycle arrest in human MCF7 cells assessed as cells at Sub-G1 phase by flow cytometry; assay type: functional, cell-based
MCF7 [16] = assay: Inhibition of intracellular ROS production in human MCF7 cells assessed as decrease in DHE fluorescence intensity after 30 mins; assay type: functional, cell-based
Outline: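 MCF-7 cells loaded with 10 µM DHE in PBS for 30 min, then exposed to different concentrations of compound. Intracellular ROS followed as DHE fluorescence on a microplate reader, excitation 300 nm and emission 610 nm, over 30 min.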

MCF7 [17] = assay: Inhibition of intracellular ROS production in human MCF7 cells assessed as decrease in DHE fluorescence intensity at 80 uM after 30 mins by fluorescence microscopy; assay type: functional, cell-based
Outline: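 Cells loaded with DHE (10 µM) in a culture dish at 37 °C for 30 min, then treated at 80 µM. Imaged at once by fluorescence microscopy, with red DHE fluorescence followed for 30 min.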

[18] = Antioxidant activity assessed as ABTS radical scavenging activity; assay type: physicochemical; details: TDE = time-dependent effect
[19] = Antioxidant activity assessed as DPPH free radical scavenging activity; assay type: physicochemical; details: TDE = time-dependent effect

Row | Structure (SMILES) | IC50 (MCF7 [1]) [µM] | IC50 (HepG2) [µM] | IC50 [2] [µM] | further results
1 | Cc1ccc(Nc2nc3cccnc3[se]2)cc1 | 91.5 | 235 | 207 | 
2 | Brc1ccccc1Nc1nc2cccnc2[se]1 | 185 | 74.2 | 169 | 
3 | Cc1ccc(Nc2nc3cccnc3[se]2)cc1C | 202 | 145 | 182 | 
4 | Cc1ccccc1Nc1nc2cccnc2[se]1 | 52.5 | 507 | 121 | 
5 | Clc1ccccc1Nc1nc2cccnc2[se]1 | 43.3 | 181 | 84.6 | 
6 | Cc1cccc(Nc2nc3cccnc3[se]2)c1 | 56.4 | 56.7 | 54.3 | 
7 | c1ccc(Nc2nc3cccnc3[se]2)cc1 | 22.5 | 57.1 | 164 | inhibition (MCF7 [1]): Dose-dependent effect; Activity (MCF7 [3]): 27.1%; Activity (MCF7 [4]): 58.2%; Activity (MCF7 [5]): 34.3%; Activity (MCF7 [6]): 7.5%; Activity (MCF7 [7]): 36.7%; Activity (MCF7 [8]): 50.5%; Activity (MCF7 [9]): 22.3%; Activity (MCF7 [10]): 20.3%; Activity (MCF7 [11]): 58.3%; Activity (MCF7 [12]): 50.8%; Activity (MCF7 [13]): 25.8%; Activity (MCF7 [14]): 13.4%; Activity (MCF7 [15]): Dose-dependent effect; inhibition (MCF7 [16]): Dose-dependent effect; inhibition (MCF7 [17]): Active; Activity [18]: tde; Activity [19]: tde
